Experimental data as given in ChEMBL document CHEMBL1800068 (J Med Chem, 2011).
Activity calls are given as the source filed them. No cut-off for these calls is given here.

How the values were obtained:
[1] = target: T1, Retinol-binding protein 4 (Homo sapiens, UniProt P02753); experiment: Binding affinity to His-tagged recombinant human sRBP expressed in Escherichia coli BL21(DE3) assessed as disruption of sRBP-TTR protein interaction at 1 to 100 uM after 1 hr by SDS-PAGE and silver staining method
In short: (§1)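 Compound was 100 μM, or 1, 10, 20, 50 and 100 μM for dose–response. Control was 10 μM ROH with no compound. Released free sRBP in the flow-through was analysed by SDS-PAGE; each run done at least three times.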

[2] = target: T1, Retinol-binding protein 4; experiment: Binding affinity to His-tagged recombinant human sRBP expressed in Escherichia coli BL21(DE3) assessed as disruption of sRBP-TTR protein interaction after 1 hr by SDS-PAGE and silver staining method; in short: as §1
[3] = target: T1, Retinol-binding protein 4; experiment: Binding affinity to immobilized His-tagged recombinant human sRBP assessed as inhibition of sRBP and detergent treated HEK293 membrane interaction at 10 uM after 1 hr by surface plasmon resonance assay
[4] = target: T1, Retinol-binding protein 4; experiment: Antagonist activity at His-tagged recombinant human sRBP […] assessed as disruption of ROH-sRBP-TTR protein interaction after 2 hr by TR-FRET assay relative to control; assay type: functional
In short: (§2)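 Apo His-sRBP (P. pastoris-expressed), 5 nM, with 100 nM biotinylated native TTR, 100 nM streptavidin-APC and 1 nM europium anti-His antibody. Inhibitor held at 10 μM while ROH was titrated, in 20 mM Tris-HCl pH 7.4, 150 mM NaCl, 1 mM EDTA, 0.01% BSA, 0.02% Tween 20.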

[5] = target: T1, Retinol-binding protein 4; experiment: Antagonist activity at His-tagged recombinant human sRBP […] assessed as disruption of ROH-sRBP-TTR protein interaction after 2 hr by TR-FRET assay; assay type: functional; in short: as §2
[6] = target: T1, Retinol-binding protein 4; experiment: Binding affinity to His-tagged recombinant human sRBP expressed in Pichia pastoris assessed as apparent dissociation constant after 5 mins by fluorescence spectrophotometric analysis; conditions: read-out: Kd(app)
[7] = target: T1, Retinol-binding protein 4; experiment: Binding affinity to His-tagged recombinant human sRBP expressed in Escherichia coli BL21(DE3) assessed as disruption of sRBP-TTR protein interaction at 100 uM after 1 hr by SDS-PAGE and silver staining method relative to 10 uM ROH; in short: as §1
[8] = target: T1, Retinol-binding protein 4; experiment: Antagonist activity at His-tagged recombinant human sRBP expressed in Escherichia coli BL21(DE3) assessed as disruption of sRBP-TTR protein interaction after 2 hr by surface plasmon resonance assay; assay type: functional
In short: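 SPR run at 25 °C on a Ni-NTA chip in HBS with 50 μM EDTA at 10 μL/min. Nickel activation, 5 min capture of 200 nM His-sRBP, 1 min compound pulse, then 5 min injection of 1 μM native untagged TTR preincubated with compound at 10 μM. Reference-surface corrected; regenerated with 0.3 mM EDTA; repeated three to five times.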

Row | Activity [1] | Activity [2] | Compound | also measured
1 | – | Active | CC1=C(/C=C/C(C)=C/C=C/C(C)=C/C(=O)NCc2ccc(Cl)cc2)C(C)(C)CCC1 | –
2 | – | Active | CC1=C(/C=C/C(C)=C/C=C/C(C)=C/C(=O)NCc2cccnc2)C(C)(C)CCC1 | –
3 | – | Active | COCCOc1ccc(NC(=O)/C=C(C)/C=C/C=C(C)/C=C/C2=C(C)CCCC2(C)C)cc1 | –
4 | – | Active | CC1=C(/C=C/C(C)=C/C=C/C(C)=C/C(=O)NCc2ccccn2)C(C)(C)CCC1 | –
5 | – | Active | COc1ccc(NC(=O)/C=C(C)/C=C/C=C(C)/C=C/C2=C(C)CCCC2(C)C)cc1 | –
6 | – | Active | COc1cc(NC(=O)/C=C(C)/C=C/C=C(C)/C=C/C2=C(C)CCCC2(C)C)cc(OC)c1OC | –
7 | – | Active | COc1ccccc1CNC(=O)/C=C(C)/C=C/C=C(C)/C=C/C1=C(C)CCCC1(C)C | –
8 | – | Active | CC1=C(/C=C/C(C)=C/C=C/C(C)=C/C(=O)NCc2ccc(F)cc2)C(C)(C)CCC1 | –
9 | – | Active | CC1=C(/C=C/C(C)=C/C=C/C(C)=C/C(=O)NC2CC2)C(C)(C)CCC1 | –
10 | – | Active | COC(=O)COc1ccc(NC(=O)/C=C(C)/C=C/C=C(C)/C=C/C2=C(C)CCCC2(C)C)cc1 | Activity [8]: inactive; Activity [3]: Active; Ratio EC50 [4]: 15; EC50 [5]: 1260 nM; Kd [6]: 131 nM
11 | – | Active | CC1=C(/C=C/C(C)=C/C=C/C(C)=C\C(=O)Nc2ccc(O)cc2)C(C)(C)CCC1 | Activity [3]: Active
12 | – | Active | COc1cccc(NC(=O)/C=C(C)/C=C/C=C(C)/C=C/C2=C(C)CCCC2(C)C)c1 | –
13 | – | Active | CCOc1ccc(NC(=O)/C=C(C)/C=C/C=C(C)/C=C/C2=C(C)CCCC2(C)C)cc1 | –
14 | – | Active | COc1ccc(CNC(=O)/C=C(C)/C=C/C=C(C)/C=C/C2=C(C)CCCC2(C)C)cc1 | –
15 | – | Dose-dependent effect | CC1=C(/C=C/C(C)=C/C=C/C(C)=C/C(=O)Nc2ccc(N(C)C)cc2)C(C)(C)CCC1 | Activity [3]: Active; Ratio EC50 [4]: 15; EC50 [5]: 954 nM; Kd [6]: 98 nM
16 | – | Active | COc1cccc(CNC(=O)/C=C(C)/C=C/C=C(C)/C=C/C2=C(C)CCCC2(C)C)c1 | –
17 | – | Active | CC1=C(/C=C/C(C)=C/C=C/C(C)=C/C(=O)Nc2ccc3c(c2)OCO3)C(C)(C)CCC1 | –
18 | – | Active | CC1=C(/C=C/C(C)=C/C=C/C(C)=C/C(=O)Nc2ccc(OCC(=O)N(C)C)cc2)C(C)(C)CCC1 | –
19 | – | Active | CC1=C(/C=C/C(C)=C/C=C/C(C)=C/C(=O)NCc2ccc3c(c2)OCO3)C(C)(C)CCC1 | –
20 | – | Active | CC1=C(/C=C/C(C)=C/C=C/C(C)=C/C(=O)Nc2ccc(OCC(=O)NCCO)cc2)C(C)(C)CCC1 | –
21 | – | Active | CC1=C(/C=C/C(C)=C/C=C/C(C)=C/C(=O)Nc2ccc(OCC(=O)O)cc2)C(C)(C)CCC1 | –
22 | – | Active | CC1=C(/C=C/C(C)=C/C=C/C(C)=C/C(=O)NCc2ccccc2)C(C)(C)CCC1 | –
23 | – | Active | CC1=C(/C=C/C(C)=C/C=C/C(C)=C/C(=O)Nc2ccccc2)C(C)(C)CCC1 | –

The remaining lines, values behind:

Row | Compound | Activity [1] | Activity [2] | also measured
24 | CC(C)(C)C(=O)Nc1ccc(O)cc1 | inactive | – | –
25 | O=C(Cc1ccccc1)Nc1ccc(O)cc1 | inactive | – | –
26 | CC1=C(/C=C/C(C)=C/C=C/C(C)=C/C(=O)NCCC(C)(C)C)C(C)(C)CCC1 | – | Active | –
27 | CC1=C(/C=C/C(C)=C/C=C/C(C)=C/C(=O)NCC2CC2)C(C)(C)CCC1 | – | Active | –
28 | CC1=C(/C=C/C(C)=C/C=C/C(C)=C/C(=O)NCc2ccc(Oc3ccccc3)cc2)C(C)(C)CCC1 | – | Active | –
29 | CC1=C(/C=C/C(C)=C/C=C/C(C)=C/C(=O)N2CCC(CCO)CC2)C(C)(C)CCC1 | – | Active | –
30 | O=C(CCCCc1ccccc1)Nc1ccc(O)cc1 | inactive | – | –
31 | CC(CCCC(C)CC(=O)Nc1ccc(O)cc1)CCC1C(C)CCCC1(C)C (stereo not drawn) | – | Active | –
32 | O=C(CCCc1ccccc1)Nc1ccc(O)cc1 | inactive | – | –
33 | CC1=C(/C=C/C(C)=C/C=C/C(C)=C/C(=O)N2CCOCC2)C(C)(C)CCC1 | – | Active | Activity [3]: Active; Ratio EC50 [4]: 2; EC50 [5]: 154 nM; Kd [6]: 227 nM
34 | CC1=C(/C=C/C(C)=C/C=C/C(C)=C/C(=O)N2CCCCC2)C(C)(C)CCC1 | – | Active | –
35 | CC1=C(/C=C/C(C)=C/C=C/C(C)=C/C(=O)N2CCC(O)(c3ccccc3)CC2)C(C)(C)CCC1 | – | Active | –
36 | CC1=C(/C=C/C(C)=C/C=C/C(C)=C/C(=O)Nc2ccc(O)cc2)C(C)(C)CCC1 | – | – | fold change (FC) [7]: 3; Activity [8]: Active; Activity [3]: inactive
37 | O=C(CCCCCc1ccccc1)Nc1ccc(O)cc1 | inactive | – | –
38 | CC1=C(/C=C/C(C)=C/C=C/C(C)=C/C(=O)NC2CCCCC2)C(C)(C)CCC1 | – | Active | –
39 | CC(C)(C)CC(=O)Nc1ccc(O)cc1 | inactive | – | –
40 | CC1=C(/C=C/C(C)=C/C=C/C(C)=C/C(=O)N2CCC(F)CC2)C(C)(C)CCC1 | – | Active | –
41 | CC(C)CCCC(=O)Nc1ccc(O)cc1 | inactive | – | –
42 | CC1=C(/C=C/C(C)=C/C=C/C(C)=C/C(=O)N2CCC(O)CC2)C(C)(C)CCC1 | – | Active | –
43 | CC1=C(/C=C/C(C)=C/C=C/C(C)=C/C(=O)NCCO)C(C)(C)CCC1 | – | Active | Activity [3]: Active; Ratio EC50 [4]: 2; EC50 [5]: 145 nM; Kd [6]: 214 nM
44 | CC(C)CC(=O)Nc1ccc(O)cc1 | inactive | – | –
45 | CC1=C(/C=C/C(C)=C/C=C/C(C)=C/C(=O)N2CCC(F)(F)CC2)C(C)(C)CCC1 | – | Active | –
46 | CC(C)c1ccc(CCCC(=O)Nc2ccc(O)cc2)cc1 | inactive | – | –

Row | Compound | Activity [1] | Activity [2] | also measured
47 | CC1=C(/C=C/C(C)=C/C=C/C(C)=C/C(=O)N2CCCOCC2)C(C)(C)CCC1 | – | Active | –
48 | COc1ccc(CCC(=O)Nc2ccc(O)cc2)cc1 | inactive | – | –
49 | CC1=C(/C=C/C(C)=C/C=C/C(C)=C/C(=O)N2CCS(=O)(=O)CC2)C(C)(C)CCC1 | – | Active | –
50 | CC1=C(/C=C/C(C)=C/C=C/C(C)=C/C(=O)N2CCC3CCCCC3C2)C(C)(C)CCC1 (stereo not drawn) | – | Active | –
51 | O=C(CCc1ccccc1)Nc1ccc(O)cc1 | inactive | – | –
52 | COCCC(=O)Nc1ccc(O)cc1 | inactive | – | –
53 | CC(C)=CCC/C(C)=C/C(=O)Nc1ccc(O)cc1 | inactive | – | –
54 | CC1=C(/C=C/C(C)=C/C=C/C(C)=C/C(=O)N2CCCC3CCCCC32)C(C)(C)CCC1 (stereo not drawn) | – | Active | –
55 | CC1=C(/C=C/C(C)=C/C=C/C(C)=C/C(=O)N2CCCCCC2)C(C)(C)CCC1 | – | Active | –
56 | CC(C)CCC(=O)Nc1ccc(O)cc1 | inactive | – | –
57 | CC1=C(/C=C/C(C)=C/C=C/C(C)=C/C(=O)NCCCOc2ccccc2)C(C)(C)CCC1 | – | Active | –
58 | CC(C)=CC(=O)Nc1ccc(O)cc1 | inactive | – | –
59 | CCOC(=O)CNC(=O)/C=C(C)/C=C/C=C(C)/C=C/C1=C(C)CCCC1(C)C | – | Active | –
60 | CC1=C(/C=C/C(C)=C/C=C/C(C)=C/C(=O)N2CCC(Cc3ccccc3)CC2)C(C)(C)CCC1 | – | Active | –
61 | COc1ccc(CC(=O)Nc2ccc(O)cc2)cc1 | inactive | – | –
62 | CCCCC(=O)Nc1ccc(O)cc1 | inactive | – | –
63 | COc1ccc(CCCC(=O)Nc2ccc(O)cc2)cc1 | inactive | – | –
64 | CC1=C(/C=C/C(C)=C/C=C/C(C)=C/C(=O)Nc2ccc(OCC(=O)N3CCCCC3)cc2)C(C)(C)CCC1 | – | Active | –
65 | CC(C)c1ccc(CCC(=O)Nc2ccc(O)cc2)cc1 | inactive | – | –
66 | COCCOCC(=O)Nc1ccc(O)cc1 | inactive | – | –
67 | C=CC(=O)Nc1ccc(O)cc1 | inactive | – | –
68 | CC1=C(/C=C/C(C)=C/C=C/C(C)=C/C(=O)NCC(O)CO)C(C)(C)CCC1 (stereo not drawn) | – | Active | Activity [3]: Active; Ratio EC50 [4]: 2; EC50 [5]: 171 nM; Kd [6]: 178 nM
69 | CC1=C(/C=C/C(C)=C/C=C/C(C)=C/C(=O)N2CCN(c3ccc(C)cc3)CC2)C(C)(C)CCC1 | – | Active | –
